Laboratory results as given in ChEMBL document CHEMBL1140224, “Dihydrofuro[3,4-c]pyridinones as inhibitors of the cytolytic effects of the pore-forming glycoprotein perforin” (J Med Chem, 2008).
Activity calls are given as the source filed them. The calls are words filed in the database; no cut-off is given here.

Columns and labels:
[1] = Cytotoxicity against human KHYG-1 cells assessed as cell viability upto 20 uM after 24 hrs by trypan blue exclusion assay; type: cell-based; conditions: read-out: Activity
Summary of the method: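 KHYG-1 cells at 4 × 10^5 cells/ml in RPMI + 0.1% BSA, compound up to 20 µM added for 20 min at RT. RPMI 0.1% BSA added in place of targets, 4 h at 37 °C, then washed ×3 and held 18 to 24 h at 37 °C in complete medium. Trypan blue read: clear cells as percent of total. DMSO vehicle control.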

[2] = target: T1, Perforin-1 (Homo sapiens) (UniProt P14222); test: Inhibition of human KHYG-1 NK cells delivered perforin-mediated death of human K562 cells upto 20 uM preincubated for 20 mins with KHYG-1 cells measured after 30 mins by 51Cr release assay; type: cell-based; conditions: in the assay text read “measured after 4 hrs” for “measured after 30 mins”
T1 sequence (whole entry): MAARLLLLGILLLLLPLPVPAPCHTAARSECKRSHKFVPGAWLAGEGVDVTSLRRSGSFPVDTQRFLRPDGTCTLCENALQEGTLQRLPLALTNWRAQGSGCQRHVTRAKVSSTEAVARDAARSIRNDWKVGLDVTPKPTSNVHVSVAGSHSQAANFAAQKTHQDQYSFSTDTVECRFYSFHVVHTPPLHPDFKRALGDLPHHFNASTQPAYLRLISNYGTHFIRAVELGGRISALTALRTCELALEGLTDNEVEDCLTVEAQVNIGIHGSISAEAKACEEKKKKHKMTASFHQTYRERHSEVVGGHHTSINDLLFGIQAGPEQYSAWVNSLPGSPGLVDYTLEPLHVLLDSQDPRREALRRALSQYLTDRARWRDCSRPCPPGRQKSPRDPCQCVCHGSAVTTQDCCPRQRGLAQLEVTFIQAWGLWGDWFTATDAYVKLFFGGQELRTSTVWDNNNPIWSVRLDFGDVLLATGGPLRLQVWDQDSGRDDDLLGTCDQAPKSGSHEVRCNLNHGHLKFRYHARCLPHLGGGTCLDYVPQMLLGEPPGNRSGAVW
Summary of the method: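 KHYG-1 NK cells (4 × 10^5/ml, RPMI + 0.1% BSA) given inhibitor up to 20 µM, 20 min at RT. K562 targets labeled with 75 µCi 51Cr for 90 min at 37 °C, added at effector:target 2:1, 4 h at 37 °C. % specific lysis from experimental, spontaneous and maximum release. Mean of triplicates ± SEM; inhibition relative to untreated control, DMSO vehicle control.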

[3] = system: Salmonella typhimurium; test: Mutagenic activity in Salmonella Typhimurium TA100 by Ames assay; type: toxicity, organism-based; conditions: salmonella enterica subsp. enterica serovar typhimurium
[4] = target: T2, Tumor necrosis factor ligand superfamily member 6 (Homo sapiens) (UniProt P48023); test: Inhibition of Fas ligand-mediated death of human Jurkat T cells upto 20 uM after 30 mins by 51Cr release assay; type: cell-based
T2 sequence (whole entry): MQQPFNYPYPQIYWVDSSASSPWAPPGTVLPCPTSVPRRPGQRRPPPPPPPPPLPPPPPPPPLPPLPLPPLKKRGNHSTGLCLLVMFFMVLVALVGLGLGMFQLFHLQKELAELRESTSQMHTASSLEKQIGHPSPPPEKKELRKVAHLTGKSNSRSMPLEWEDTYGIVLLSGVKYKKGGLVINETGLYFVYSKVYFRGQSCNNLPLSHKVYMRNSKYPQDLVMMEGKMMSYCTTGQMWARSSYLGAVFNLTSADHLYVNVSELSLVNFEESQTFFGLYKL
Summary of the method: (§1)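 Fifty thousand 51Cr-labeled Jurkat cells preincubated with 20 µM final inhibitor for 30 min at 37 °C. Anti-Fas agonistic mAb CH11 or recombinant TRAIL, each at 250 ng/mL final, in RPMI with 1% BSA for 2 h. Controls were DMSO diluent and a non-inhibitor at the same concentration; SDS gave maximum release. Supernatant 51Cr γ-counted, triplicates, mean ± SEM.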

[5] = target: T1, Perforin-1 (Homo sapiens); test: Inhibition of human CD3-CD56+ NK cell delivered perforin-mediated death of human K562 cells upto 20 uM preincubated for 30 mins with human CD3-CD56+ NK cell measured after 4 hrs by 51Cr release assay; type: cell-based
Summary of the method: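 Human CD3-CD56+ NK cells taken from donor buffy coats by Ficoll then negative MACS selection. Used same day or after up to 3 days in 100 U/mL IL-2. Up to 2 × 10^5 NK cells with inhibitor, DMSO or medium in RPMI 0.1% BSA, 30 min at RT. 1 × 10^4 51Cr-labeled K562 added, 4 h at 37 °C, % specific lysis, triplicates.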

[6] = target: Pneumolysin (Streptococcus pneumoniae serotype 4 (strain ATCC BAA-334 / TIGR4)) (UniProt P0C2J9); test: Inhibition of Streptococcus pneumoniae pneumolysin-mediated lysis of sheep red blood cells
Summary of the method: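 Single-point test at 20 µM compound, using the perforin/SRBC turbidity format with pneumolysin in place of perforin. Compound in DMSO is preincubated with the lytic protein for at least 30 min. Sheep red blood cells in RBC buffer are then added, and absorbance at 650 nm is read at 0 min and after 15 min at 37 °C. Matching DMSO serves as negative control.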

[7] = target: Tumor necrosis factor ligand superfamily member 10 (Homo sapiens) (UniProt P50591); test: Inhibition of recombinant TRAIL-mediated death of human Jurkat T cells upto 20 uM after 30 mins by 51Cr release assay; type: cell-based; summary of the method: as §1
Tumor necrosis factor ligand superfamily member 10 (Homo sapiens), sequence (P50591 whole entry): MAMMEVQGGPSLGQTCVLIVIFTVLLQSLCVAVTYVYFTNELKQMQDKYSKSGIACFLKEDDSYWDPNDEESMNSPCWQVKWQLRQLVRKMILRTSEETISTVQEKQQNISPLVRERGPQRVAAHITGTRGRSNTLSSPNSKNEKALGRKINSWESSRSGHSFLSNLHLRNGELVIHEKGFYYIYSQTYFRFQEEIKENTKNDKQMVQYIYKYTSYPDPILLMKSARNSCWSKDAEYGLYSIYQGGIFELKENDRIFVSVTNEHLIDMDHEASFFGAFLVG

Pneumolysin (Streptococcus pneumoniae serotype 4 (strain ATCC BAA-334 / TIGR4)), sequence (P0C2J9 whole entry): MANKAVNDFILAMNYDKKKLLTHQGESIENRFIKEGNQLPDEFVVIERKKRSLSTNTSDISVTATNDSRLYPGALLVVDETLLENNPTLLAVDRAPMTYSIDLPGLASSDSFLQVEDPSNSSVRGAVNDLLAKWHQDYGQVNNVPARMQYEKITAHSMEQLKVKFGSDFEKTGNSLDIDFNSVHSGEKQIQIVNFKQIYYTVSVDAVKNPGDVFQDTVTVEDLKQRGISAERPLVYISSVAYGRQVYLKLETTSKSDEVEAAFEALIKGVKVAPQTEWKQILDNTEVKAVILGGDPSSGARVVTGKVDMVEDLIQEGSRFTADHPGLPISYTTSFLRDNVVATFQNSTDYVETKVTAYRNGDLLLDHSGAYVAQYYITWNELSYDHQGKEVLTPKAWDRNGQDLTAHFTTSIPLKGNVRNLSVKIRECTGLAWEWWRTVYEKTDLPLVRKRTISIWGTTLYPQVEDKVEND

SMILES	viability at 24 h [1]	inhibition [2]	Activity [3]	further results
Cc1cc2c(c(=S)[nH]1)C(=O)O/C2=C\c1ccc(-c2ccccc2)s1	0%	100%	–	–
Cc1cc2c(c(=S)[nH]1)C(=O)O/C2=C\c1ccc(C)o1	72%	50%	Active	Activity [4]: inactive; inhibition [5]: > 70%; Activity [6]: inactive; Activity [7]: inactive
Cc1cc2c(c(=S)[nH]1)C(=O)O/C2=C\c1csc2ccccc12	88%	63%	Not Active	–
Cc1cc2c(c(=S)[nH]1)C(=O)O/C2=C\c1cccs1	–	–	Not Active	–
Cc1cc2c(c(=S)[nH]1)C(=O)O/C2=C\c1ccco1	–	–	Active	–
Cc1cc2c(c(=S)[nH]1)C(=O)O/C2=C\c1cc2ccccc2[nH]1	0%	95%	–	–
Cc1cc2c(c(=O)[nH]1)C(=O)O/C2=C\c1cc2ccccc2s1	100%	65%	–	–
Cc1cc2c(c(=S)[nH]1)C(=O)O/C2=C\c1ccc[nH]1	–	–	Not Active	–
COc1ccc2oc(/C=C3\OC(=O)c4c3cc(C)[nH]c4=S)cc2c1	0%	100%	–	–
